From ChEMBL document CHEMBL2034958, “Peptidolipins B-F, antibacterial lipopeptides from an ascidian-derived Nocardia sp” (2012)
≈ marks a conversion by molar mass, not a printed value. Calls of active or inactive are those of the source. No cut-off for these calls is given here.

Key:
[1] = test system: Staphylococcus aureus; assay: Antibacterial activity against methicillin-susceptible Staphylococcus aureus ATCC 29213 after 18 hrs; type: functional; conditions: ATCC 29213, 18 h
Procedure, shortened: (§1)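 Dilution susceptibility test for aerobic bacteria. Compounds dissolved in DMSO and serially diluted to 10 concentrations (0.125–64 μg/mL) in 96-well plates, run in triplicate. Vancomycin served as control, with six untreated media controls per plate. Incubation at 33 °C for 18 h; MIC read as the lowest concentration inhibiting visible growth.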

[2] = test system: Staphylococcus aureus; assay: Bacteriostatic activity against methicillin-susceptible Staphylococcus aureus ATCC 29213 after 18 hrs; type: functional, organism-based
Procedure, shortened: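 Broth dilution susceptibility test for aerobic bacteria against MSSA ATCC 29213. Compounds in DMSO, serially diluted to 10 concentrations (0.125−64 μg/mL) in 96-well plates, tested in triplicate with vancomycin control and six untreated media controls per plate. Incubated at 33 °C for 18 h. MIC was the lowest concentration without visible growth. Inhibited wells were swabbed onto LB plates to distinguish bacteriostatic from bactericidal.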

[3] = test system: Staphylococcus aureus; assay: Bacteriostatic activity against methicillin-resistant Staphylococcus aureus ATCC 33591 after 18 hrs; type: functional, organism-based
Procedure, shortened: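 After the 18 h, 33 °C microdilution MIC plate, a sterile swab dipped into each well showing growth inhibition was inoculated onto an LB plate to tell bactericidal from bacteriostatic action.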

[4] = test system: Staphylococcus aureus; assay: Antibacterial activity against methicillin-resistant Staphylococcus aureus ATCC 33591 after 18 hrs; type: functional; conditions: ATCC 33591, 18 h; procedure, shortened: as §1

SMILES | MIC [1] [µg/mL] | Activity [2] | Activity [3] | MIC [4] [µg/mL]
CCCCCCCC/C=C\CCCCCCCCCCCCCCC[C@@H]1CC(=O)N[C@H]([C@H](C)O)C(=O)N[C@@H](C(C)C)C(=O)N[C@@H](C)C(=O)N2CCC[C@@H]2C(=O)N[C@H]([C@@H](C)CC)C(=O)N[C@@H](C(C)C)C(=O)N[C@@H]([C@@H](C)OC)C(=O)O1 [PEPTIDOLIPIN E] | 64 (≈ 57.3 µM) | Active | Active | –
CCCCCCCCCCCCCCCCCCCCCCC[C@@H]1CC(=O)N[C@H]([C@H](C)O)C(=O)N[C@@H](C(C)C)C(=O)N[C@@H](C)C(=O)N2CCC[C@@H]2C(=O)N[C@H]([C@@H](C)CC)C(=O)N[C@@H](C(C)C)C(=O)N[C@@H]([C@@H](C)OC)C(=O)O1 [PEPTIDOLIPIN B] | – | Active | Active | 64 (≈ 58.7 µM)
CCCCCCCCCCCCCCCCCCCCCCCCC[C@@H]1CC(=O)N[C@H]([C@H](C)O)C(=O)N[C@@H](C(C)C)C(=O)N[C@@H](C)C(=O)N2CCC[C@@H]2C(=O)N[C@H]([C@@H](C)CC)C(=O)N[C@@H](C(C)C)C(=O)N[C@@H]([C@@H](C)OC)C(=O)O1 [PEPTIDOLIPIN C] | > 64 | – | – | > 64
CCCCCCCCCCCCCCCCCCCCCCCCCCC[C@@H]1CC(=O)N[C@H]([C@H](C)O)C(=O)N[C@@H](C(C)C)C(=O)N[C@@H](C)C(=O)N2CCC[C@@H]2C(=O)N[C@H]([C@@H](C)CC)C(=O)N[C@@H](C(C)C)C(=O)N[C@@H]([C@@H](C)OC)C(=O)O1 [PEPTIDOLIPIN D] | > 64 | – | – | > 64
